Key:
Format in all cases: functional
[1] = test system: Aspergillus niger; experiment: Antifungal activity against Aspergillus niger at 500 ug after 24 hrs by paper disc technique; settings: for zone of inhibition at 500 µg/disc: Aspergillus niger, 24 h, read-out: DIZ
How it was run: (§1)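 Paper disc diffusion on double-layer potato dextrose agar: 15 mL sterile base topped with 15 mL medium seeded at 40 °C with spores from ten-day cultures; streptomycin added to prevent bacterial growth. Compounds dissolved in DMF at 500 or 1000 µg/mL and applied to 6 mm filter paper discs on chilled seeded plates. Plates incubated at 28 ± 2 °C. Inhibition zone measured from disc centre at 24 h, percent inhibition calculated as (C − T)/C × 100. Fluconazole at same concentrations served as standard.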

[2] = test system: Aspergillus niger; experiment: Antifungal activity against Aspergillus niger at 1000 ug after 24 hrs by paper disc technique; settings: for zone of inhibition at 1000 µg/disc: Aspergillus niger, 24 h, read-out: DIZ; how it was run: as §1
[3] = test system: Aspergillus flavus; experiment: Antifungal activity against Aspergillus flavus at 500 ug after 24 hrs by paper disc technique; settings: for zone of inhibition at 500 µg/disc: Aspergillus flavus, 24 h, read-out: DIZ; how it was run: as §1
[4] = test system: Aspergillus flavus; experiment: Antifungal activity against Aspergillus flavus at 1000 ug after 24 hrs by paper disc technique; settings: for zone of inhibition at 1000 µg/disc: Aspergillus flavus, 24 h, read-out: DIZ; how it was run: as §1
[5] = test system: Rhizopus; experiment: Antifungal activity against Rhizopus species at 500 ug after 24 hrs by paper disc technique; settings: for zone of inhibition at 500 µg/disc: Rhizopus, 24 h, read-out: DIZ; how it was run: as §1
[6] = test system: Rhizopus; experiment: Antifungal activity against Rhizopus species at 1000 ug after 24 hrs by paper disc technique; settings: for zone of inhibition at 1000 µg/disc: Rhizopus, 24 h, read-out: DIZ; how it was run: as §1
[7] = test system: Penicillium sp.; experiment: Antifungal activity against Penicillium species at 500 ug after 24 hrs by paper disc technique; settings: for zone of inhibition at 500 µg/disc: Penicillium sp., 24 h, read-out: DIZ; how it was run: as §1
[8] = test system: Penicillium sp.; experiment: Antifungal activity against Penicillium species at 1000 ug after 24 hrs by paper disc technique; settings: for zone of inhibition at 1000 µg/disc: Penicillium sp., 24 h, read-out: DIZ; how it was run: as §1

| SMILES | Activity [1] [%] | zone of inhibition at 500 µg/disc [1] [mm] | percent inhibition [2] [%] | zone of inhibition at 1000 µg/disc [2] [mm] | Activity [3] [%] | zone of inhibition at 500 µg/disc [3] [mm] | percent growth inhibition [4] [%] | zone of inhibition at 1000 µg/disc [4] [mm] | Activity [5] [%] | zone of inhibition at 500 µg/disc [5] [mm] | Activity [6] [%] | zone of inhibition at 1000 µg/disc [6] [mm] | Activity [7] [%] | zone of inhibition at 500 µg/disc [7] [mm] | percent inhibition [8] [%] | zone of inhibition at 1000 µg/disc [8] [mm] |
| --- | --- | --- | --- | --- | --- | --- | --- | --- | --- | --- | --- | --- | --- | --- | --- | --- |
| Cc1n[nH]c2c1C=Nc1nnc(-c3ccccc3)n1N2 | 36.66 | 22 | 53.33 | 32 | 33.33 | 20 | 40 | 24 | 53.33 | 32 | 60.66 | 40 | 10 | 6 | 13.33 | 8 |
| Cc1n[nH]c2c1C=Nc1nnc(-c3ccc(Cl)cc3)n1N2 | 38.33 | 23 | 53.33 | 32 | 36.66 | 22 | 40 | 24 | 51.66 | 31 | 60.66 | 40 | 13.33 | 8 | 15 | 9 |
| C1=Nc2nnc(-c3ccccc3)n2Nc2c1c(-c1ccccc1)nn2-c1ccccc1 | 33.33 | 20 | 51.66 | 31 | 35.36 | 21 | 35.36 | 21 | 66.66 | 36 | 65 | 39 | 8.33 | 5 | 3.33 | 2 |
| Brc1ccc(-c2nn(-c3ccccc3)c3c2C=Nc2nnc(Cc4ccccc4)n2N3)cc1 | 3.33 | 2 | 23.33 | 14 | 33.33 | 20 | 13.33 | 8 | 46.66 | 28 | 40 | 24 | 8.33 | 5 |  |  |
| Clc1ccc(-c2nnc3n2Nc2c(c(-c4ccc(Br)cc4)nn2-c2ccccc2)C=N3)cc1 | 53.33 | 32 | 35.36 | 21 | 36.66 | 22 | 40 | 24 | 60.66 | 40 | 53.33 | 32 | 15 | 9 | 13.33 | 8 |
| O=[N+]([O-])c1ccc(-c2nnc3n2Nc2c(c(-c4ccc(Br)cc4)nn2-c2ccccc2)C=N3)cc1 | 23.33 | 14 | 3.33 | 2 | 31.33 | 18 | 13.33 | 8 | 40 | 24 | 35.36 | 21 | 3.33 | 2 | 8.33 | 5 |
| Brc1ccc(-c2nn(-c3ccccc3)c3c2C=Nc2nnc(-c4ccccc4)n2N3)cc1 | 3.33 | 2 | 21.33 | 12 | 31.33 | 18 | 11.33 | 6 | 42.66 | 26 | 38 | 22 | 8.33 | 5 | 13.33 | 8 |
| O=[N+]([O-])c1ccc(-c2nn(-c3ccccc3)c3c2C=Nc2nnc(-c4ccccc4)n2N3)cc1 | 51.66 | 31 | 33.33 | 20 | 40 | 24 | 36.66 | 22 | 65 | 39 | 66.66 | 36 | 12.98 | 7 | 15 | 9 |
| O=[N+]([O-])c1ccc(-c2nn(-c3ccccc3)c3c2C=Nc2nnc(Cc4ccccc4)n2N3)cc1 | 3.33 | 2 | 23.33 | 14 | 33.33 | 20 | 13.33 | 8 | 46.66 | 28 | 40 | 24 |  |  |  |  |
| O=[N+]([O-])c1ccc(-c2nn(-c3ccccc3)c3c2C=Nc2nnc(-c4ccc([N+](=O)[O-])cc4)n2N3)cc1 | 13.33 | 8 | 25 | 15 | 5 | 3 | 15 | 9 | 30 | 18 | 38.33 | 23 |  |  |  |  |
| OC(Cn1cncn1)(Cn1cncn1)c1ccc(F)cc1F [FLUCONAZOLE] | 70 | 42 | 80 | 48 | 58.33 | 35 | 70 | 42 | 63.33 | 38 | 70 | 42 | 86.66 | 52 | 90 | 54 |

— ChEMBL document CHEMBL1667757, “Efficient and novel one-pot synthesis of antifungal active 1-substituted-8-aryl-3-alkyl/aryl-4H-pyrazolo[4,5-f][1,2,4]triazolo[4,3-b][1,2,4]triazepines using solid support” (2011)
